In one series the target is Cytochrome P450 3A4 (Homo sapiens, UniProt P08684). The experiment in a line: Inhibition of CYP3A4 after 30 mins by fluorometric assay. The series is classed as ADME. An outline of the steps: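 cDNA-expressed CYP3A4 in insect cell microsomes (with insect cell control protein) O-dealkylating 7-benzyloxy-4-trifluoromethylcoumarin to fluorescent 7-HFC. Samples in MeOH, 8-point 1:3 serial dilutions in pH 7.4 potassium phosphate with an NADP+/glucose-6-phosphate/G6PDH/MgCl2 regenerating system. 10 min prewarm, 30 min at 37 °C, stopped with acetonitrile–Tris base. Triplicate; IC50 by linear interpolation.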
Chain of Cytochrome P450 3A4 (P08684 whole entry): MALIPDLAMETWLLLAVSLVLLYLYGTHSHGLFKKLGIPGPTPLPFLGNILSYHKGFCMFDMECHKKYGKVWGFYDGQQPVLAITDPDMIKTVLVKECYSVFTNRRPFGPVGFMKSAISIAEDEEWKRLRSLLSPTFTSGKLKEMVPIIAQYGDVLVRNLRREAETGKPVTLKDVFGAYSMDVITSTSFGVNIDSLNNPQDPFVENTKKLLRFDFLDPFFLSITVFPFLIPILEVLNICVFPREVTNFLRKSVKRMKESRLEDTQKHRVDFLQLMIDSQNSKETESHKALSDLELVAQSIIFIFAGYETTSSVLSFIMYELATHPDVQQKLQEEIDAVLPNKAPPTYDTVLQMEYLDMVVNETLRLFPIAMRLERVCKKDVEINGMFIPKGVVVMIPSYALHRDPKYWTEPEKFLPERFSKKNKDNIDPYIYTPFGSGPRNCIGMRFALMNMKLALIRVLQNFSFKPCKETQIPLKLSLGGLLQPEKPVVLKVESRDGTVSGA

A further series concerns the target Cytochrome P450 2D6 (Homo sapiens, UniProt P10635). As to the kind of experiment: Inhibition of CYP2D6 after 30 mins by fluorometric assay. The series is classed as ADME. The method, boiled down: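 cDNA-expressed CYP2D6 in insect cell microsomes with AMMC ([…] in the enzyme/substrate mix), in pH 7.4 phosphate buffer with an NADP+/glucose-6-phosphate/G6PDH/MgCl2 regenerating system. Compound in MeOH, eight-point 1:3 serial dilution. 10 min prewarm, then 30 min at 37 °C. Stopped with acetonitrile–Tris. Triplicate; IC50 by linear interpolation.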

Chain of Cytochrome P450 2D6 (P10635 whole entry): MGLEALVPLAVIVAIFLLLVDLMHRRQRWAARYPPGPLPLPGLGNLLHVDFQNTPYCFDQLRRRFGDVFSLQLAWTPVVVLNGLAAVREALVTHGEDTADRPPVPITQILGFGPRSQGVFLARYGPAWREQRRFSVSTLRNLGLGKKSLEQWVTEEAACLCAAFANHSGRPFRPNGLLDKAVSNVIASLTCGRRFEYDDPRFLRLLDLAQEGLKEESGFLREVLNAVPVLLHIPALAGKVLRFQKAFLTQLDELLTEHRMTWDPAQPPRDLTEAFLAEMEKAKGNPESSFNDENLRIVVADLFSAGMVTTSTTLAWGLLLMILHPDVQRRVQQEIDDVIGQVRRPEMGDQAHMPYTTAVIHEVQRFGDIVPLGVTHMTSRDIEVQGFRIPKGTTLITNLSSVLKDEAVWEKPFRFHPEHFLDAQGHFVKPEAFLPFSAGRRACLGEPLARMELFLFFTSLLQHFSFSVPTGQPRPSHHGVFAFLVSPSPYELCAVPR

The IC50 is the concentration that gives 50% inhibition. For the compound `COc1cc2c(cc1O)[C@H](c1ccc(O)c(O)c1)[C@@H](CO)[C@H](CO)C2` [ISOTAXIRESINOL], the IC50 result at Cytochrome P450 3A4 and on Cytochrome P450 2D6 was “Not Active” throughout.
Take `COc1cc(C[C@H]2CO[C@H](c3ccc(O)c(O)c3)[C@H]2CO)ccc1O` [TAXIRESINOL]: the results for the IC50 at Cytochrome P450 3A4 (read-out: IC50) and at Cytochrome P450 2D6 (read-out: IC50) were 85.6 µM and 68.1 µM, respectively.
Regarding `COc1cc([C@H](O)[C@H]2CO[C@H](c3ccc(O)c(O)c3)[C@H]2CO)ccc1O` [(7R)-7-HYDROXYTAXIRESINOL], the half-maximal inhibitory concentration (IC50) entry against Cytochrome P450 3A4 and against Cytochrome P450 2D6 was “Not Active” in each case.
As to `COc1cc(C[C@H]2CO[C@H](c3ccc(O)c(OC)c3)[C@H]2CO)ccc1O` [LARICIRESINOL], the IC50 at Cytochrome P450 3A4 (read-out: IC50) is 25.6 µM; at Cytochrome P450 2D6 (read-out: IC50), > 100 µM.
On the same counts, the results for `COc1cc([C@H]2OC[C@H]([C@@H](O)c3ccc(O)c(OC)c3)[C@@H]2CO)ccc1O` are 66.5 µM and > 100 µM.
Turning to `COc1cc([C@@H](O)[C@@H]2CO[C@H](c3ccc(O)c(OC)c3)[C@H]2CO)ccc1O` [TANEGOOL], the IC50 entry against Cytochrome P450 3A4 and against Cytochrome P450 2D6 was “Not Active” throughout.
As for `COc1cc([C@H]2c3cc(O)c(OC)cc3C[C@@H](CO)[C@@H]2CO)ccc1O` [ISOLARICIRESINOL], the IC50 on Cytochrome P450 3A4 (read-out: IC50) is > 100 µM; on Cytochrome P450 2D6 (read-out: IC50), 97.7 µM.
The matching figures for `COc1cc(C[C@@H](CO)[C@H](CO)Cc2ccc(O)c(OC)c2)ccc1O` [(+)-SECOISOLARICIRESINOL]: 47.3 µM and > 100 µM.
In the case of `COc1cc2c(cc1O)C(=O)[C@@H](CO)[C@H](CO)C2`, the concentration for half-maximal inhibition (IC50) entry against Cytochrome P450 3A4 and against Cytochrome P450 2D6 was “Not Active” each time.
With `COc1cc([C@@H]2Oc3cc(CCCO)ccc3O[C@H]2CO)ccc1O`, the IC50 at Cytochrome P450 3A4 (read-out: IC50) is 54.2 µM; at Cytochrome P450 2D6 (read-out: IC50), > 100 µM.
As for `COc1cc([C@H]2c3cc(O)c(OC)cc3C[C@H]3C(=O)OC[C@H]23)ccc1O` [ALPHA-CONIDENDRIN], the half-inhibitory concentration (IC50) at Cytochrome P450 3A4 (read-out: IC50) was determined as 0.2 µM; on Cytochrome P450 2D6 (read-out: IC50) it was 17.7 µM.

These data come from ChEMBL document CHEMBL1667737, “Cytochrome P450 3A4 inhibitory constituents of the wood of Taxus yunnanensis” (J Nat Prod, 2011).
